CSC inhib = cancer stem cell inhibition; cancer stem cell-like cells viability, luminescence; inhibition, % at 7.5 µM; 300,000 tested, 1.1% active; AID 2717; in the data active means inhibition above about 75%; tested in HMLE shEcad cells
Beta apoptosis = blocks beta cell apoptosis | protection from apoptosis, % (concentration not given with the values) | 300,000 tested, 0.8% active | INS-1E cytokine-induced death, ATP luminescence, 48 h; percent of positive-control rescue, neutral wells zero;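 active means Every replicate reaches about 75%, or at least half do and their mean reaches it too, limit read from the data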;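 further: 0% = cytokine-treated negative control wells and 100% = positive control rescue; higher means more ATP so stronger rescue from cytokine killing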
UPR XBP1 act = adaptive UPR (XBP1) activation; CHO-XBP1 luciferase reporter, IRE1-XBP1 UPR activation, luminescence; percent of tunicamycin response, DMSO as zero; activation, % at 20 µM; 330,000 tested, 0.33% active; AID 463104;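 active means versus positive control, 20 µM dose yields 30% or more activation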;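 further: 100% = tunicamycin at 10 µg/mL and 0% = DMSO only wells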
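Signal: luciferase luminescence; Assay system: CHO-XBP1 luciferase reporter cells; Amount: one thousand reporter cells per well; Dosing: 20 µM single concentration, DMSO 1%; Benchmarks: high control tunicamycin 10 µg/mL final, low control DMSO vehicle only; Schedule: 6 h compound exposure at 37 °C, 5% CO2; Evaluation: percent activation relative to tunicamycin reference.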
SKKanGAS inh = SKKanGAS growth inhibition | S. pyogenes SKKanGAS, kanamycin growth, BacTiter-Glo, 6 h | 300,000 tested, 1.3% active | inhibition, % at 7.5 µM;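 active means mean replicate score, as percent of positive control median, at least 50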;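 further: strain carries kanamycin resistance gene driven by streptokinase promoter and grows in 40 µg/ml kanamycin; loss of luminescence reflects streptokinase promoter inhibition or plain growth inhibition; 0% = median of DMSO wells and 100% = positive control at its reference dose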
Mdm2 MdmX PPI = inhibitors of human Mdm2/MdmX interaction | O15151+Q00987 | SaOS-2 split-luciferase Mdm2/MdmX complementation, luminescence | inhibition, % at 8 µM | 330,000 tested, 3% active | AID 485346;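 active means inhibition of at least 50% at 8 µM in the primary screen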
CHOP UPR activ = activators of apoptotic arm of unfolded protein response (CHOP) | activation, % at 10 µM | AID 449763 | CHO-CHOP luciferase reporter, UPR activation, luminescence; percent of tunicamycin response over DMSO baseline | 330,000 tested, 0.34% active;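 active means at 10 µM dose, activation of 40% or more, normalized to positive control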;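 further: 100% = tunicamycin at 10 µg/mL and 0% = DMSO alone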
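System: CHO-CHOP luciferase reporter cell line | Buffer or medium: F12 medium containing 10% fetal bovine serum | Doses: One dose, 10 µM in 0.5% DMSO | Times: 6 h compound exposure at 37 °C after overnight seeding | Signal: Luciferase luminescence | Read-out: % activation vs tunicamycin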
XBP1 UPR conf = adaptive UPR (XBP1) activation, confirmed | shares compounds with UPR XBP1 act | CHO-XBP1 IRE1-XBP1 luciferase reporter, luminescence | activation, % at 20 µM | 1,000 tested, 63% active;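 active means reporter signal at least 30% of the positive control's activation in two or more of four replicate wells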;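 further: plate controls were DMSO negative control for no effect and tunicamycin 10 µg/mL positive control for full effect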
Mdm2-MdmX conf = confirmation of human Mdm2/MdmX interaction inhibitors; shares compounds with Mdm2 MdmX PPI; Mdm2-MdmX binding, luminescent assay; inhibition, % at 8 µM; 10,000 tested, 55% active; in the data active means inhibition above about 40%
Full FLuc ctr = full-length luciferase inhibition in Mdm2/MdmX counter-screen; inhibition, % at 8 µM; 6,200 tested, 77% active; AID 504607; SaOS-2 full-length luciferase counterscreen, luminescence; shares compounds with Mdm2 MdmX PPI;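 active means mean inhibition at 8 µM reaching about 37%, which flags the compound as non-specific, limit read from the data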;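 further: p53-null SaOS-2 cells with luciferase driven by a doxycycline-inducible promoter; compound on cells about two nights before reading with doxycycline added after day one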
Starred values were filed as active, the others as inactive; / = no result shown. Most compounds without a hit are left out; they make up all but 4.8% or so of the library.

SMILES | CSC inhib | Beta apoptosis | UPR XBP1 act | SKKanGAS inh | Mdm2 MdmX PPI | CHOP UPR activ | XBP1 UPR conf | others
CS(=O)(=O)Nc1ccc(C2=NN(C(=O)c3ccccc3)C(c3cccs3)C2)cc1 (stereo not drawn) | -8 | -1 | -3 | 0 | 6 | 0 | /
Cc1ccc(C(C(=O)NCc2ccco2)N(C(=O)CNC(=O)c2cccs2)c2c(C)cc(C)cc2C)cc1 (stereo not drawn) | 32 | -6 | 36* | 8 | 87* | 25 | 32* | Mdm2-MdmX conf=53*;Full FLuc ctr=43*
Cc1ccccc1NC(=S)NCCSc1ccc(Cl)cc1 | 20 | 1 | -2 | 29 | 18 | 0 | /
CC(/C=N/NC(=O)c1ccccc1F)=C\c1ccccc1 | 12 | 5 | -5 | -3 | -88 | 3 | /
COc1ccc(NC(=O)CCl)cn1 | 0 | 5 | -1 | -2 | -15 | -2 | /
COc1ccccc1C(CNC(=O)C1CC(=O)N(Cc2ccc(C)cc2)C1)N1CCCC1 (stereo not drawn) | -5 | 0 | -2 | -4 | 22 | -2 | /
COc1cc(/C=N/NC(N)=O)c(Br)cc1OCC(=O)Nc1ccccc1C | 7 | 21 | 109* | 2 | 49 | 4 | 72*
C/C(=N\NS(=O)(=O)c1ccc(C(C)(C)C)cc1)c1ccccc1 | -8 | -3 | 2 | -3 | 0 | 1 | /
COc1ccc2cc(C)c(SCC(=O)Nc3cc(C)on3)nc2c1 | / | / | 23 | 1 | 50 | 13 | / | Mdm2-MdmX conf=10
O=C(Cn1c2ccccc2c(=O)c2cc([N+](=O)[O-])ccc21)Nc1ccccc1Cl | / | 9 | 118* | 10 | 53* | 29 | 80* | Mdm2-MdmX conf=16
Cc1nc2sccn2c(=O)c1S(=O)(=O)Nc1cccc(Cl)c1C | -12 | 0 | -1 | -1 | -1 | 0 | /
COc1ccccc1CCNC(=O)C1CCN(c2nnc(C)c3c(C)n(-c4ccc(C)cc4)nc23)CC1 | 11 | 33 | 114* | 8 | 89* | 5 | 139* | Mdm2-MdmX conf=39;Full FLuc ctr=79*
CCOC(=O)c1sc(-c2ccccc2)cc1NC(=O)Nc1ccc([N+](=O)[O-])cc1 | 30 | 10 | 199* | 1 | 28 | 16 | 163*
CN=C1SC(CC(=O)Nc2ccc(F)cc2F)C(=O)N1/N=C/c1ccc(OC(F)F)c(OC)c1 (stereo not drawn) | -6 | 22 | 201* | -4 | -14 | 30 | 5
COc1ccc(-c2ccc(C#N)c(SCC(=O)Nc3sc4c(c3C#N)CCC4)n2)cc1OC | 53 | 58 | 41* | 2 | 97* | 28 | 56* | Mdm2-MdmX conf=63*;Full FLuc ctr=102*
COc1ccc2c(c1)[nH]c1c(=O)n(/N=C/C3C(C)C=C(C)CC3C)c(=O)[nH]c12 (stereo not drawn) | 100* | 53 | 56* | 0 | 69* | 2 | 86* | Mdm2-MdmX conf=13
Cc1ccccc1NC(=O)Cc1nnc(SCC(=O)NC2=NCCS2)n1C | -16 | -10 | -2 | 1 | -20 | 0 | /
O=C(CCn1c2c(c3ccccc31)CCCC2)NNC(=O)c1ccccc1Cl | -2 | -7 | 36* | 12 | 25 | -1 | 0
COCC(=O)N/N=C/c1c(C)[nH]n(-c2ccccc2)c1=O | -11 | / | -2 | 12 | 14 | 7 | /
COc1ccc(/C=C/C(=O)OCC(=O)Nc2cccc(S(=O)(=O)NC3=NCCCCC3)c2)cc1 | -19 | -6 | -1 | / | 17 | -1 | /
CC1(C)CC(=O)C(C=Nc2ccc3cn[nH]c3c2)=C(O)C1 | -10 | -4 | 30* | 3 | 6 | 15 | 10
CC(C)(C)C(=O)NC(=S)NNC(=O)C(c1ccccc1)c1ccccc1 | 58 | 68 | 43* | 10 | 42 | 12 | 48*
Cc1oc(/N=C/c2cccc3ccccc23)c(C#N)c1C | -9 | -1 | -2 | 0 | 7 | 0 | /

Bioassay records from PubChem.
